ChEMBL document CHEMBL2375304, “Synthesis and anticancer activity of novel 2-pyridyl hexahyrocyclooctathieno[2,3-d]pyrimidine derivatives” (2013)

Legend:
Type in all cases: functional
LOX IMVI = experiment: Growth inhibition of human LOXIMVI cells at 10^-5 M after 48 hrs by Sulforhodamine B assay relative to control; conditions: read-out: GI
Procedure, shortened: (§1)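 Single-dose screen at 10⁻⁵ M. Cells are preincubated 24 h at 37 °C in 5% CO2, then exposed to the compound, diluted from a DMSO stock into medium with gentamicin, for 48 h. Adherent cells are fixed with cold TCA (final 10%) and suspension cells with TCA (final 16%). Cells are stained with 0.4% SRB in 1% acetic acid and bound dye is read at 515 nm. Percent growth inhibition is taken against control wells and time-zero plates.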

U-251 = experiment: Growth inhibition of human U251 cells at 10^-5 M after 48 hrs by Sulforhodamine B assay relative to control; conditions: U-251, 48 h, read-out: GI
Procedure, shortened: (§2)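 Single-dose stage: compound tested at 10⁻⁵ M in the 49-cell-line panel. Cells grew 24 h at 37 °C, 5% CO₂ before drug addition. Drug stock was in DMSO at 400-fold, diluted in medium with gentamicin. After 48 h exposure, adherent cells were fixed with cold TCA (10% final) and stained with 0.4% SRB in 1% acetic acid. Dye was solubilized in 10 mM Tris, read at 515 nm. Growth percentage was taken relative to untreated control and time-zero plates.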

SNB-75 = experiment: Growth inhibition of human SNB75 cells at 10^-5 M after 48 hrs by Sulforhodamine B assay relative to control; conditions: SNB-75, 48 h, read-out: GI
Procedure, shortened: (§3)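 Single-dose primary screen at 10⁻⁵ M across 49 lines. Cells were plated 24 h beforehand, with a TCA-fixed time-zero plate, then exposed 48 h at 37 °C, 5% CO2. Cells were fixed with cold TCA, stained with SRB and read at 515 nm. Percent growth was calculated against time-zero and untreated-control absorbances.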

SF-268 = experiment: Growth inhibition of human SF268 cells at 10^-5 M after 48 hrs by Sulforhodamine B assay relative to control; conditions: SF-268, 48 h, read-out: GI; procedure, shortened: as §3
SW-620 = experiment: Growth inhibition of human SW620 cells at 10^-5 M after 48 hrs by Sulforhodamine B assay relative to control; conditions: SW-620, 48 h, read-out: GI; procedure, shortened: as §3
HT-29 = experiment: Growth inhibition of human HT-29 cells at 10^-5 M after 48 hrs by Sulforhodamine B assay relative to control; conditions: HT-29, 48 h, read-out: GI; procedure, shortened: as §1
KM12 = experiment: Growth inhibition of human KM12 cells at 10^-5 M after 48 hrs by Sulforhodamine B assay relative to control; conditions: KM12, 48 h, read-out: GI; procedure, shortened: as §1
HCT-15 = experiment: Growth inhibition of human HCT15 cells at 10^-5 M after 48 hrs by Sulforhodamine B assay relative to control; conditions: HCT-15, 48 h, read-out: GI; procedure, shortened: as §1
COLO 205 = experiment: Growth inhibition of human COLO205 cells at 10^-5 M after 48 hrs by Sulforhodamine B assay relative to control; conditions: COLO 205, 48 h, read-out: GI; procedure, shortened: as §1
NCI-H23 = experiment: Growth inhibition of human NCI-H23 cells at 10^-5 M after 48 hrs by Sulforhodamine B assay relative to control; conditions: NCI-H23, 48 h, read-out: GI; procedure, shortened: as §3
T47D = experiment: Growth inhibition of human T47D cells at 10^-5 M after 48 hrs by Sulforhodamine B assay relative to control; conditions: read-out: GI; procedure, shortened: as §2
MCF7 = experiment: Growth inhibition of human MCF7 cells at 10^-5 M after 48 hrs by Sulforhodamine B assay relative to control; conditions: MCF7, 48 h, read-out: GI; procedure, shortened: as §1
SN12C = experiment: Growth inhibition of human SN12C cells at 10^-5 M after 48 hrs by Sulforhodamine B assay relative to control; conditions: read-out: GI; procedure, shortened: as §3
UO-31 = experiment: Growth inhibition of human UO31 cells at 10^-5 M after 48 hrs by Sulforhodamine B assay relative to control; conditions: UO-31, 48 h, read-out: GI; procedure, shortened: as §2
786-0 = experiment: Growth inhibition of human 786-0 cells at 10^-5 M after 48 hrs by Sulforhodamine B assay relative to control; conditions: 786-0, 48 h, read-out: GI; procedure, shortened: as §1
[1] = Growth inhibition of human NCI-ADR-RES cells at 10^-5 M after 48 hrs by Sulforhodamine B assay relative to control; conditions: read-out: GI; procedure, shortened: as §3
OVCAR-5 = experiment: Growth inhibition of human OVCAR5 cells at 10^-5 M after 48 hrs by Sulforhodamine B assay relative to control; conditions: OVCAR-5, 48 h, read-out: GI; procedure, shortened: as §3
OVCAR-4 = experiment: Growth inhibition of human OVCAR4 cells at 10^-5 M after 48 hrs by Sulforhodamine B assay relative to control; conditions: OVCAR-4, 48 h, read-out: GI; procedure, shortened: as §3
UACC-62 = experiment: Growth inhibition of human UACC62 cells at 10^-5 M after 48 hrs by Sulforhodamine B assay relative to control; conditions: UACC-62, 48 h, read-out: GI; procedure, shortened: as §2

Structure (SMILES) | inhibition of growth at 10 µM (LOX IMVI) [%] | inhibition of growth at 10 µM (U-251) [%] | inhibition of growth at 10 µM (SNB-75) [%] | inhibition of growth at 10 µM (SF-268) [%] | inhibition of growth at 10 µM (SW-620) [%] | inhibition of growth at 10 µM (HT-29) [%] | inhibition of growth at 10 µM (KM12) [%] | inhibition of growth at 10 µM (HCT-15) [%] | inhibition of growth at 10 µM (COLO 205) [%] | inhibition of growth at 10 µM (NCI-H23) [%] | inhibition of growth at 10 µM (T47D) [%] | inhibition of growth at 10 µM (MCF7) [%] | inhibition of growth at 10 µM (SN12C) [%] | inhibition of growth at 10 µM (UO-31) [%] | inhibition of growth at 10 µM (786-0) [%] | inhibition of growth at 10 µM [1] [%] | inhibition of growth at 10 µM (OVCAR-5) [%] | inhibition of growth at 10 µM (OVCAR-4) [%] | inhibition of growth at 10 µM (UACC-62) [%]
COc1ccc(N2CCN(c3nc(-c4ccncc4)nc4sc5c(c34)CCCCCC5)CC2)cc1 | 8.33 | 15.8 | -13.7 | 2.5 | 1.53 | 23.4 | 22.4 | 17.7 | 5.76 | 17.3 | 27 | 18.1 | 31.8 | 11.1 | 11.1 | 9.28 | 2.26 | 11.1 | 36.9
c1ccc(N2CCN(c3nc(-c4ccncc4)nc4sc5c(c34)CCCCCC5)CC2)cc1 | 0 | 0.24 | -23.8 | -1.33 | -9.11 | 12.8 | 4.95 | 2.1 | -1.65 | 1.33 | 11.7 | 2.49 | -12.2 | 16.1 | 1.77 | 5.34 | 1.59 | 0.34 | 5.59
c1ccc(N2CCN(c3nc(-c4ccccn4)nc4sc5c(c34)CCCCCC5)CC2)cc1 | 42.2 | 37.1 | 9.19 | 20.4 | 24 | 42 | 55 | 41.4 | 26.3 | 37 | 57.6 | 89.2 | 28.9 | 55.8 | 10.7 | 57.5 | 36.8 | 44 | 41.2
CN1CCN(c2nc(-c3ccccn3)nc3sc4c(c23)CCCCCC4)CC1 | 4.93 | 8.31 | 14.4 | -1.9 | -1.34 | 5.9 | 8.11 | 2.35 | 0.37 | 16 | 24.9 | 50.4 | 3.33 | 32.8 | 10 | 22.7 | 2.04 | 16 | 9.41
c1cc(-c2nc(N3CCOCC3)c3c4c(sc3n2)CCCCCC4)ccn1 | 11.6 | 21.9 | 0.97 | 4.06 | -9.82 | 17.6 | 19.6 | 20.8 | -0.84 | 8.29 | 19.2 | 28.5 | 19.3 | 38.7 | 32.9 | 18.7 | -1.32 | 22.7 | 15.5
NNc1nc(-c2ccncc2)nc2sc3c(c12)CCCCCC3 | 5.88 | 6.15 | 18.8 | -17.8 | -8.49 | 13.2 | -0.57 | 7.32 | 2.31 | 7.74 | 0.16 | 5.87 | 4.3 | 20.4 | 18.1 | 2.44 | -0.54 | 18.7 | 10.8
Clc1nc(-c2ccncc2)nc2sc3c(c12)CCCCCC3 | 5.4 | -0.32 | 9.59 | 0.85 | -3.44 | -1.58 | 0.47 | 0.89 | -16.6 | 3.14 | 6.79 | 3.18 | 4.53 | 13.9 | 0.46 | -6.46 | -5.24 | 14.8 | 6.14
Clc1nc(-c2ccccn2)nc2sc3c(c12)CCCCCC3 | 32.2 | 2.82 | 15 | 5.35 | -2.34 | 0.67 | 8.45 | 15.8 | -14.6 | 17.6 | 57.8 | 46 | 15.1 | 83.6 | 1.61 | 10.7 | -7.94 | 14.3 | 4.04
